Data published in ChEMBL document CHEMBL1165969, “Synthesis and cytotoxicity of novel indirubin-5-carboxamides” (Bioorg Med Chem, 2010).
pIC50: −log10 of the molar value. In brackets after ≈: the same amount, converted by molar mass.

Assays:
[1] = target: Ribosomal protein S6 kinase beta-1 (Homo sapiens) (UniProt P23443); test: Inhibition of p70S6K1 assessed as residual activity at 1 uM after 80 mins by microplate scintillation counting
Procedure, shortened: (§1)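 Kinase profiling was outsourced to a contract laboratory as a panel of 30 protein kinases. Each compound was tested at two concentrations, and residual kinase activity was recorded.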

[2] = Antiproliferative activity against human LXFL 529L cells after 3 days by sulforhodamine B assay; format: functional, cell-based; conditions: Homo sapiens, LXFL 529L, 72 h
Procedure, shortened: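 Cells kept at 37 °C in humidified 5% CO2 in RPMI 1640 with 10% heat-inactivated FBS, penicillin (100 units/mL) and streptomycin, and checked for mycoplasma. Seeded, grown 24 h, then exposed to drug for 3 days in serum-containing medium. Fixed with 50% TCA solution for 1 h at 4 °C, stained with 0.4% SRB, dye eluted in 10 mM Tris pH 10.5, read at 570 nm. Growth expressed as % T/C; IC50 derived.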

[3] = target: Mast/stem cell growth factor receptor Kit (Homo sapiens) (UniProt P10721); test: Inhibition of KIT assessed as residual activity at 10 uM after 80 mins by microplate scintillation counting
[4] = target: Focal adhesion kinase 1 (Homo sapiens) (UniProt Q05397); test: Inhibition of FAK assessed as residual activity at 1 uM after 80 mins by microplate scintillation counting
Chain of Focal adhesion kinase 1 (Homo sapiens) (Q05397 2-1052 limits assumed): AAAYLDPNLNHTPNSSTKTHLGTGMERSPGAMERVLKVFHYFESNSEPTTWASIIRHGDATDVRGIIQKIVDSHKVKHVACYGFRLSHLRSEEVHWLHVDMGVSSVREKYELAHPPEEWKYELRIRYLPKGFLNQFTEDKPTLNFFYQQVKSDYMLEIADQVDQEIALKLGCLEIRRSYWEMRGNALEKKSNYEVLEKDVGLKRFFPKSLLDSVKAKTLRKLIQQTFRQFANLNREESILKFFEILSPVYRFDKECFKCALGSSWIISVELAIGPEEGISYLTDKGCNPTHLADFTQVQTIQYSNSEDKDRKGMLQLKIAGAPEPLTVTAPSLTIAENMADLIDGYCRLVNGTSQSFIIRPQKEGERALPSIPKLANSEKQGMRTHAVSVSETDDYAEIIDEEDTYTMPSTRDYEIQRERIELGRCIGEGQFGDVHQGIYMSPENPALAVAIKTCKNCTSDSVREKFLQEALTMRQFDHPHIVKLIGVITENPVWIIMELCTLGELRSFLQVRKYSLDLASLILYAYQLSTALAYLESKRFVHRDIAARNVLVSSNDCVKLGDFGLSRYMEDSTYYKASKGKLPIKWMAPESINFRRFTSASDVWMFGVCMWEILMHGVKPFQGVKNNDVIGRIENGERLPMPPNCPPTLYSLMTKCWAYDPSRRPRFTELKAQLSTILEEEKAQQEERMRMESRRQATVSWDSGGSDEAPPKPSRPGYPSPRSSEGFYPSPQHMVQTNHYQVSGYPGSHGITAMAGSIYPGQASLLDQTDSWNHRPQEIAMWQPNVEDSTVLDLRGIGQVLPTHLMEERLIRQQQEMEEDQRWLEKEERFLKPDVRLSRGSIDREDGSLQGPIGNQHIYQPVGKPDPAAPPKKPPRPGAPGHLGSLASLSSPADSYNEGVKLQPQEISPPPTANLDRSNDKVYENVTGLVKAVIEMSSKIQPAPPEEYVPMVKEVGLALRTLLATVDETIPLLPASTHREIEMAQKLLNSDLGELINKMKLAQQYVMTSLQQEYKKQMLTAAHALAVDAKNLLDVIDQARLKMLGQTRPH

[5] = target: Serine/threonine-protein kinase Chk2 (Homo sapiens) (UniProt O96017); test: Inhibition of CHK2 assessed as residual activity at 10 uM after 80 mins by microplate scintillation counting
Chain of Serine/threonine-protein kinase Chk2 (Homo sapiens) (O96017 whole entry): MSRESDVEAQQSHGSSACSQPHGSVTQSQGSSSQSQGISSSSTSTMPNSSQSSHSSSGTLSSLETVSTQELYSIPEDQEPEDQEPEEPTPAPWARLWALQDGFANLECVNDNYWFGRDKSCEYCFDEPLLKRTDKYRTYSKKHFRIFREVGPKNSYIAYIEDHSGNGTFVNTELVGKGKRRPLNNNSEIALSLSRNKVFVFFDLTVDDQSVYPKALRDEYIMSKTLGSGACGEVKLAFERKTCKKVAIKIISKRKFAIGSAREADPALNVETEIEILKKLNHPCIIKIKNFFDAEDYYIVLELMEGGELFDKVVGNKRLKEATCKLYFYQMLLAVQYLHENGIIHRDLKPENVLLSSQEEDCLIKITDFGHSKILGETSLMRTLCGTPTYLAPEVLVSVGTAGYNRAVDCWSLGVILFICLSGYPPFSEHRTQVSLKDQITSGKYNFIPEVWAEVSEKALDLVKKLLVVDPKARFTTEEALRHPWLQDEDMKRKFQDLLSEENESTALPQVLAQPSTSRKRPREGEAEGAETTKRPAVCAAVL

[6] = target: Aurora kinase A (Homo sapiens) (UniProt O14965); test: Inhibition of Aurora A assessed as residual activity at 1 uM after 80 mins by microplate scintillation counting
Chain of Aurora kinase A (Homo sapiens) (O14965 whole entry): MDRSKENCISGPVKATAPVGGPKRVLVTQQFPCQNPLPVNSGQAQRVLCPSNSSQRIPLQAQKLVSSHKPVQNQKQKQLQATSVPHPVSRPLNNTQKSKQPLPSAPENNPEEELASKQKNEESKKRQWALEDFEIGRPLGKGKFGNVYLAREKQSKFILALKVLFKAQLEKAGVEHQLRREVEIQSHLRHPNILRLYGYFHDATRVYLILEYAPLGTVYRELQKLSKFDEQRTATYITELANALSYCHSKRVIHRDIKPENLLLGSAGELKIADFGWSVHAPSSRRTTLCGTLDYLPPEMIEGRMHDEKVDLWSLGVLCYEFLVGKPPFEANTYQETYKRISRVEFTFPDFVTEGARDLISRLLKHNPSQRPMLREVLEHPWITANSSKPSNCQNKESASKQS

[7] = Solubility in water by spectrophotometry; format: physicochemical
[8] = target: Tyrosine-protein kinase JAK2 (Homo sapiens) (UniProt O60674); test: Inhibition of JAK2 assessed as residual activity at 1 uM after 80 mins by microplate scintillation counting
Chain of Tyrosine-protein kinase JAK2 (Homo sapiens) (O60674 whole entry): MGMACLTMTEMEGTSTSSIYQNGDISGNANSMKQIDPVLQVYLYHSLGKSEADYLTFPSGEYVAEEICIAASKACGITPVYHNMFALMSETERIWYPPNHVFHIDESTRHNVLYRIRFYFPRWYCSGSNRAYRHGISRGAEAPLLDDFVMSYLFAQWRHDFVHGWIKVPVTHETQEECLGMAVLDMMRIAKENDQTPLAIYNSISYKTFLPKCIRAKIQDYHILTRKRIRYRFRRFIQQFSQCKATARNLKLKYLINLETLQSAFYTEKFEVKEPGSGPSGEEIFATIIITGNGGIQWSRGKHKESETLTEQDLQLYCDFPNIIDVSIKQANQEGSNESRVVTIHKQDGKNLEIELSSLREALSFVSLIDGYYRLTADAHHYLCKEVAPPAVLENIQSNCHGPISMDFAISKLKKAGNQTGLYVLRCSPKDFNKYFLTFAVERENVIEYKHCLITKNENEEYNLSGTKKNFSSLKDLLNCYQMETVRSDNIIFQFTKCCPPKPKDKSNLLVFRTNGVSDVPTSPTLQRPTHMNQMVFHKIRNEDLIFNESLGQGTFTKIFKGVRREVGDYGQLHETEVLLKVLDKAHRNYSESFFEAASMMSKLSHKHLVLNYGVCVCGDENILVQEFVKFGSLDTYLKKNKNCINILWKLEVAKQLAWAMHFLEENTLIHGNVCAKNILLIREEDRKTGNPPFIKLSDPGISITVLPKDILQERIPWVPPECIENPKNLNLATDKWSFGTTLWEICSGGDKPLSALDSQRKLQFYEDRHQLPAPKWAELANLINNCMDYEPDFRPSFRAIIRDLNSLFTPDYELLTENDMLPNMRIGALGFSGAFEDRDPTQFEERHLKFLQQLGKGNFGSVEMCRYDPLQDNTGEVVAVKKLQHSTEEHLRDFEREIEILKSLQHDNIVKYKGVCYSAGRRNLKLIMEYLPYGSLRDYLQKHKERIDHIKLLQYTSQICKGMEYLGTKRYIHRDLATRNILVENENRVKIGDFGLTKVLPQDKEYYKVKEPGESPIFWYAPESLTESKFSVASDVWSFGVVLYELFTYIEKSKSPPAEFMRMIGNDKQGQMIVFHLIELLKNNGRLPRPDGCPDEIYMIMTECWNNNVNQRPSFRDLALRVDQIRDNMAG

[9] = target: RAF proto-oncogene serine/threonine-protein kinase (Homo sapiens) (UniProt P04049); test: Inhibition of RAF1 assessed as residual activity at 1 uM after 80 mins by microplate scintillation counting; procedure, shortened: as §1
[10] = target: Aurora kinase C (Homo sapiens) (UniProt Q9UQB9); test: Inhibition of Aurora C assessed as residual activity at 1 uM after 80 mins by microplate scintillation counting
Chain of Aurora kinase C (Homo sapiens) (Q9UQB9 whole entry): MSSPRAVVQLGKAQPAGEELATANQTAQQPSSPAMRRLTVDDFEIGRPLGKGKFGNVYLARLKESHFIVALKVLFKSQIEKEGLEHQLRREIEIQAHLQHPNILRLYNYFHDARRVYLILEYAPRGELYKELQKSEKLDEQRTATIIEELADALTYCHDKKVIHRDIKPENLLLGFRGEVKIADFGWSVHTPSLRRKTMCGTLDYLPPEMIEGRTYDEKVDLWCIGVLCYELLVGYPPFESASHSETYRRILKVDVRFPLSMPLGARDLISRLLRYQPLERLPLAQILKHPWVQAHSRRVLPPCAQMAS

[11] = target: Fibroblast growth factor receptor 1 (Homo sapiens) (UniProt P11362); test: Inhibition of FGFR1 assessed as residual activity at 10 uM after 80 mins by microplate scintillation counting
[12] = target: Aurora kinase A (Homo sapiens) (UniProt O14965); test: Inhibition of Aurora A assessed as residual activity at 10 uM after 80 mins by microplate scintillation counting
[13] = target: Tyrosine-protein kinase JAK2 (Homo sapiens) (UniProt O60674); test: Inhibition of JAK2 assessed as residual activity at 10 uM after 80 mins by microplate scintillation counting
[14] = target: Tyrosine-protein kinase Fgr (Homo sapiens) (UniProt P09769); test: Inhibition of FGR assessed as residual activity at 1 uM after 80 mins by microplate scintillation counting
[15] = target: Cyclin-dependent kinase 1/cyclin B1 (Homo sapiens) (UniProt P06493+P14635); test: Inhibition of CDK1/Cyclin B1 assessed as residual activity at 1 uM after 80 mins by microplate scintillation counting; format: protein-complex assay
[16] = target: Glycogen synthase kinase-3 beta (Homo sapiens, UniProt P49841); test: Inhibition of GSK3-beta assessed as inhibition of [33Pi] incorporation after 80 mins by microplate scintillation counting
[17] = target: Serine/threonine-protein kinase Chk1 (Homo sapiens) (UniProt O14757); test: Inhibition of CHK1 assessed as residual activity at 10 uM after 80 mins by microplate scintillation counting
[18] = target: Cyclin-dependent kinase 2/cyclin A (Homo sapiens) (UniProt P24941+P20248+P78396); test: Inhibition of CDK2/Cyclin A assessed as residual activity at 1 uM after 80 mins by microplate scintillation counting; format: protein-complex assay
[19] = target: Proto-oncogene tyrosine-protein kinase Src (Homo sapiens) (UniProt P12931); test: Inhibition of SRC assessed as residual activity at 1 uM after 80 mins by microplate scintillation counting; procedure, shortened: as §1
[20] = target: Focal adhesion kinase 1 (Homo sapiens) (UniProt Q05397); test: Inhibition of FAK assessed as residual activity at 10 uM after 80 mins by microplate scintillation counting
[21] = target: Aurora kinase B (Homo sapiens) (UniProt Q96GD4); test: Inhibition of Aurora B assessed as residual activity at 1 uM after 80 mins by microplate scintillation counting
[22] = target: Serine/threonine-protein kinase Chk2 (Homo sapiens) (UniProt O96017); test: Inhibition of CHK2 assessed as residual activity at 1 uM after 80 mins by microplate scintillation counting
[23] = target: Receptor-type tyrosine-protein kinase FLT3 (Homo sapiens) (UniProt P36888); test: Inhibition of FLT3 assessed as residual activity at 1 uM after 80 mins by microplate scintillation counting
[24] = target: Vascular endothelial growth factor receptor 2 (Homo sapiens) (UniProt P35968); test: Inhibition of VEGFR2 assessed as residual activity at 10 uM after 80 mins by microplate scintillation counting; procedure, shortened: as §1
Chain of Vascular endothelial growth factor receptor 2 (Homo sapiens) (P35968 whole entry): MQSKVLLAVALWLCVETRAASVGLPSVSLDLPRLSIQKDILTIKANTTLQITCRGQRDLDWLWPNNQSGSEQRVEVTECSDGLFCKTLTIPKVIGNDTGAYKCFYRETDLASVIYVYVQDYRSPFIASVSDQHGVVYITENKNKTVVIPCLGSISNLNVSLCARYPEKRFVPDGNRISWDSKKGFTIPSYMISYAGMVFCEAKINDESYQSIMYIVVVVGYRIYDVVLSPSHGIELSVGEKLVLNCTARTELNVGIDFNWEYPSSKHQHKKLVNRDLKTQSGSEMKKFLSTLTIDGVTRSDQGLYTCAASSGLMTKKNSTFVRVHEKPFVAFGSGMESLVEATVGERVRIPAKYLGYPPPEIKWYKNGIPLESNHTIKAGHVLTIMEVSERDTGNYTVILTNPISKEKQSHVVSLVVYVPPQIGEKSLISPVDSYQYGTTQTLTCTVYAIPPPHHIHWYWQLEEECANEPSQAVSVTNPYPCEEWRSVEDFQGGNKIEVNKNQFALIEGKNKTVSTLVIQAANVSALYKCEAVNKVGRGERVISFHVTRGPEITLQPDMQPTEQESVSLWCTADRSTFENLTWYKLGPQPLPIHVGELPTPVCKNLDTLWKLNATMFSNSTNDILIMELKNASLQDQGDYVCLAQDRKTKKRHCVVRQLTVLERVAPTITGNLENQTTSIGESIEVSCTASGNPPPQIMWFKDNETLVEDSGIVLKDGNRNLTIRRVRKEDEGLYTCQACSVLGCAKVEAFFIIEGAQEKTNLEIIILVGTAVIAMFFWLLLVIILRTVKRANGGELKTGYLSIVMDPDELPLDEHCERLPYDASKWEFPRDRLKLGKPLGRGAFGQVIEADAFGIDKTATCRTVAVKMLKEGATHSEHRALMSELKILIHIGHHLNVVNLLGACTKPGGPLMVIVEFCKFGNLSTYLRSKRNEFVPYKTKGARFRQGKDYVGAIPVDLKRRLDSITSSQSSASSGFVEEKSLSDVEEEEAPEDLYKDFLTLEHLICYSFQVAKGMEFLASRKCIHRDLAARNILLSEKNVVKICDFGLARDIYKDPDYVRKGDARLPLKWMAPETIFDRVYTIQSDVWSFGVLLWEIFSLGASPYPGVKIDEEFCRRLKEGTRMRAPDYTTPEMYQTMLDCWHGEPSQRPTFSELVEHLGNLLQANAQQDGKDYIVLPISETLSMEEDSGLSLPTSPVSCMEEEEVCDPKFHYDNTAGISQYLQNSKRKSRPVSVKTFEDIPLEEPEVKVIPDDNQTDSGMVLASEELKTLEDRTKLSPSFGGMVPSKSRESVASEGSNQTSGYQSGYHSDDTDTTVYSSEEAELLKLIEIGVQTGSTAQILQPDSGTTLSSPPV

[25] = target: Muscle, skeletal receptor tyrosine-protein kinase (Homo sapiens) (UniProt O15146); test: Inhibition of MUSK assessed as residual activity at 1 uM after 80 mins by microplate scintillation counting
[26] = target: Insulin-like growth factor 1 receptor (Homo sapiens) (UniProt P08069); test: Inhibition of IGF1R assessed as residual activity at 1 uM after 80 mins by microplate scintillation counting

Activity [1]: 94%
Activity [3]: 129%
Activity [4]: 103%
Activity [5]: 69%
Activity [6]: 86%
solubility [7]: 520 µg/mL (≈ 1080 µM)
Activity [8]: 95%
Activity [9]: 94%
Activity [10]: 83%
Activity [11]: 83%
Activity [12]: 63%
Activity [13]: 48%
Activity [14]: 99%
Activity [15]: 79%
pIC50 [16]: 7.00
Activity [17]: 45%
Activity [18]: 60%
Activity [19]: 132%
Activity [20]: 92%
Activity [21]: 98%
Activity [22]: 90%
Activity [23]: 67%
Activity [24]: 65%
Activity [25]: 81%
Activity [26]: 102%
Compound: CN1CCN(c2ccc(NC(=O)c3ccc4c(c3)/C(=C3/Nc5ccccc5C3=O)C(=O)N4)cc2)CC1
pIC50 [2]: 6.27
